Reference: ChEMBL document CHEMBL4765357, “Development of small-molecule inhibitors of fatty acyl-AMP and fatty acyl-CoA ligases in Mycobacterium tuberculosis” (Eur J Med Chem, 2020)
Values after ≈ are worked out from the molar mass of the structure shown.

How the values were obtained:
[1] = test system: Mycobacterium tuberculosis; assay: Antimycobacterial activity against isoniazid/rifampicin/ethambutol/streptomycin/ofloxacin/para-aminosalicylic acid/prothionamide multidrug-resistant Mycobacterium tuberculosis assessed as inhibition of bacterial growth under GAST medium condition after 7 to 14 days by broth microdilution method; type: functional; details: time 7-14 day
Method in brief: (§1)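 Clinical MDR/XDR Mtb strains tested by broth microdilution in GAST or 7H9 with tyloxapol (0.05%), BSA fraction V (5 g/L) and NaCl (0.8 g/L) plus a carbon source. Compounds were dosed from DMSO stocks against DMSO vehicle controls. Inoculum was 10⁴-10⁵ cells per assay, with growth monitored at days 7 and 14. MIC is the concentration causing >99% inhibition.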

[2] = test system: Mycobacterium tuberculosis; assay: Antimycobacterial activity against isoniazid/rifampicin/ethambutol/para-aminosalicylic acid extensively drug-resistant Mycobacterium tuberculosis assessed as inhibition of bacterial growth under 7H9 medium condition after 7 to 14 days by broth microdilution method; type: functional; details: time 7-14 day; method in brief: as §1
[3] = test system: Mycobacterium tuberculosis; assay: (§2) Antimycobacterial activity against isoniazid/rifampicin/ethambutol/pyrazinamide/streptomycin/kanamycin/para-aminosalicylic acid/prothionamide multidrug-resistant Mycobacterium tuberculosis assessed as inhibition of bacterial growth under 7H9 medium condition after 7 to 14 days by broth microdilution method; type: functional; details: time 7-14 day; method in brief: as §1
[4] = test system: Mycobacterium tuberculosis; assay: as §2, with “days in presence of tylo-xapol” for “days”; type: functional; details: time 7-14 day; method in brief: as §1
[5] = test system: Mycobacterium tuberculosis; assay: Antimycobacterial activity against isoniazid/rifampicin/ethambutol/kanamycin/ofloxacin multidrug-resistant Mycobacterium tuberculosis assessed as inhibition of bacterial growth under GAST medium condition after 7 to 14 days by broth microdilution method; type: functional; details: time 7-14 day; method in brief: as §1
[6] = test system: Mycobacterium tuberculosis; assay: Antimycobacterial activity against isoniazid/rifampicin/ethambutol/kanamycin/ofloxacin multidrug-resistant Mycobacterium tuberculosis assessed as inhibition of bacterial growth under 7H9 medium condition after 7 to 14 days by broth microdilution method; type: functional; details: time 7-14 day; method in brief: as §1
[7] = test system: Mycobacterium tuberculosis; assay: Antimycobacterial activity against isoniazid/rifampicin/ethambutol/para-aminosalicylic acid extensively drug-resistant Mycobacterium tuberculosis assessed as inhibition of bacterial growth under GAST medium condition after 7 to 14 days by broth microdilution method; type: functional; details: time 7-14 day; method in brief: as §1
[8] = test system: Mycobacterium tuberculosis; assay: Antimycobacterial activity against isoniazid/rifampicin/ethambutol/streptomycin/ofloxacin/para-aminosalicylic acid/prothionamide multidrug-resistant Mycobacterium tuberculosis assessed as inhibition of bacterial growth under 7H9 medium condition after 7 to 14 days by broth microdilution method; type: functional; details: time 7-14 day; method in brief: as §1
[9] = test system: Mycobacterium tuberculosis; assay: Antimycobacterial activity against isoniazid/rifampicin/ethambutol/pyrazinamide/streptomycin/kanamycin/para-aminosalicylic acid/prothionamide multidrug-resistant Mycobacterium tuberculosis assessed as inhibition of bacterial growth under GAST medium condition after 7 to 14 days by broth microdilution method; type: functional; details: time 7-14 day; method in brief: as §1
[10] = biological target: T1, Long-chain-fatty-acid--AMP ligase FadD32 (Mycobacterium tuberculosis (strain ATCC 25618 / H37Rv), UniProt O53580); assay: Inhibition of Mycobacterium tuberculosis H37Rv FAAL32 expressed in Escherichia coli BL21(DE3) cells incubated for 2 hrs in presence of [C14] fatty acid by SDS-PAGE analysis; details: read-out: Ki(app)
T1 sequence (O53580 whole entry): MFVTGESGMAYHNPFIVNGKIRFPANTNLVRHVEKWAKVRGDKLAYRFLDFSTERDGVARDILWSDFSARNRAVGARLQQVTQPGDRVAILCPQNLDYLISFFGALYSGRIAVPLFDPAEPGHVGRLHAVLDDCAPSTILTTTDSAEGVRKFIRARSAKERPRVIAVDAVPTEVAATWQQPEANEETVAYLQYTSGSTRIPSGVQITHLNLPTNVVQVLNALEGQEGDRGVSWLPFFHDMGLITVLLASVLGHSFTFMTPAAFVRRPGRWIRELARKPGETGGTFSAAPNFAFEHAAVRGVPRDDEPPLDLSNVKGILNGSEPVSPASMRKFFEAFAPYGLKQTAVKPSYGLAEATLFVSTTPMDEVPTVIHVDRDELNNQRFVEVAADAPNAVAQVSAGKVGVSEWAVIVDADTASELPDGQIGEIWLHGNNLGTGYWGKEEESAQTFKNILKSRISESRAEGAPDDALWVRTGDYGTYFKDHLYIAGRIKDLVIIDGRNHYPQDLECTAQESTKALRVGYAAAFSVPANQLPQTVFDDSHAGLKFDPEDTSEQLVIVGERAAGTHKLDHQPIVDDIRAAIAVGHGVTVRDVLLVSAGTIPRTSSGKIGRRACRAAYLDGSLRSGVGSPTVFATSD

## CCCCCCCCCCCC(=O)NS(=O)(=O)OC[C@H]1O[C@@H](n2cnc3c(N)ncnc32)[C@H](O)[C@@H]1O
[1]
  MIC: 12.5 µM (≈ 6.61 µg/mL)
[2]
  MIC: 6.25 µM (≈ 3.3 µg/mL)
[3]
  MIC: 12.5 µM (≈ 6.61 µg/mL)
[4]
  MIC: 12.5 µM
[5]
  MIC: 3.13 µM (≈ 1.65 µg/mL)
[6]
  MIC: 6.25 µM (≈ 3.3 µg/mL)
[7]
  MIC: 6.25 µM (≈ 3.3 µg/mL)
[8]
  MIC: 12.5 µM (≈ 6.61 µg/mL)
[9]
  MIC: 25 µM (≈ 13.2 µg/mL)

## CCCCCCCCCCCCOP(=O)(O)OC[C@H]1O[C@@H](n2cnc3c(N)ncnc32)[C@H](O)[C@@H]1O
[10]
  Ki: 110 nM

## C=CCCCCCCCCC(=O)NS(=O)(=O)OC[C@H]1O[C@@H](n2cnc3c(N)ncnc32)[C@H](O)[C@@H]1O
[1]
  MIC: 3.13 µM (≈ 1.6 µg/mL)
[2]
  MIC: 12.5 µM (≈ 6.41 µg/mL)
[3]
  MIC: 50 µM (≈ 25.6 µg/mL)
[4]
  MIC: 6.25 µM
[5]
  MIC: 3.13 µM (≈ 1.6 µg/mL)
[6]
  MIC: 625 µM (≈ 320 µg/mL)
[7]
  MIC: 3.13 µM (≈ 1.6 µg/mL)
[8]
  MIC: 25 µM (≈ 12.8 µg/mL)
[9]
  MIC: 3.13 µM (≈ 1.6 µg/mL)

## Nc1ncnc2c1ncn2[C@@H]1O[C@H](COS(=O)(=O)NC(=O)CCCCCCCCCCOc2ccccc2)[C@@H](O)[C@H]1O
[1]
  MIC: 625 µM (≈ 379 µg/mL)
[2]
  MIC: 12.5 µM (≈ 7.58 µg/mL)
[3]
  MIC: 12.5 µM (≈ 7.58 µg/mL)
[4]
  MIC: 12.5 µM
[6]
  MIC: 12.5 µM (≈ 7.58 µg/mL)
[8]
  MIC: 50 µM (≈ 30.3 µg/mL)
[9]
  MIC: 6.25 µM (≈ 3.79 µg/mL)

## CCCCCCCCCCCCCC(=O)NS(=O)(=O)OC[C@H]1O[C@@H](n2cnc3c(N)ncnc32)[C@H](O)[C@@H]1O
[1]
  MIC: 12.5 µM (≈ 6.96 µg/mL)
[2]
  MIC: 6.25 µM (≈ 3.48 µg/mL)
[3]
  MIC: 25 µM (≈ 13.9 µg/mL)
[4]
  MIC: 12.5 µM
[5]
  MIC: 6.25 µM (≈ 3.48 µg/mL)
[6]
  MIC: 3.13 µM (≈ 1.74 µg/mL)
[7]
  MIC: 6.25 µM (≈ 3.48 µg/mL)
[8]
  MIC: 12.5 µM (≈ 6.96 µg/mL)
[9]
  MIC: 12.5 µM (≈ 6.96 µg/mL)

## CCCCCCCCCOCC(=O)NS(=O)(=O)OC[C@H]1O[C@@H](n2cnc3c(N)ncnc32)[C@H](O)[C@@H]1O
[1]
  MIC: 6.25 µM (≈ 3.32 µg/mL)
[2]
  MIC: 6.25 µM (≈ 3.32 µg/mL)
[3]
  MIC: 12.5 µM (≈ 6.63 µg/mL)
[4]
  MIC: 12.5 µM
[5]
  MIC: 0.39 µM (≈ 0.207 µg/mL)
[6]
  MIC: 6.25 µM (≈ 3.32 µg/mL)
[7]
  MIC: 0.78 µM (≈ 0.414 µg/mL)
[8]
  MIC: 50 µM (≈ 26.5 µg/mL)
[9]
  MIC: 1.56 µM (≈ 0.828 µg/mL)

## [N-]=[N+]=NCCCCCCCCCCCC(=O)NS(=O)(=O)OC[C@H]1O[C@@H](n2cnc3c(N)ncnc32)[C@H](O)[C@@H]1O
[1]
  MIC: 625 µM (≈ 356 µg/mL)
[2]
  MIC: 12.5 µM (≈ 7.12 µg/mL)
[3]
  MIC: 50 µM (≈ 28.5 µg/mL)
[4]
  MIC: 6.25 µM
[5]
  MIC: 3.13 µM (≈ 1.78 µg/mL)
[6]
  MIC: 625 µM (≈ 356 µg/mL)
[7]
  MIC: 3.13 µM (≈ 1.78 µg/mL)
[8]
  MIC: 25 µM (≈ 14.2 µg/mL)
[9]
  MIC: 3.13 µM (≈ 1.78 µg/mL)

## NNC(=O)c1ccncc1 [ISONIAZID]
[1]
  MIC: 8 µM (≈ 1.1 µg/mL)
[2]
  MIC: 2 µM (≈ 0.274 µg/mL)
[3]
  MIC: 2 µM (≈ 0.274 µg/mL)
[4]
  MIC: 2 µM
[5]
  MIC: 4 µM (≈ 0.549 µg/mL)
[6]
  MIC: 2 µM (≈ 0.274 µg/mL)
[7]
  MIC: 4 µM (≈ 0.549 µg/mL)
[8]
  MIC: 8 µM (≈ 1.1 µg/mL)
[9]
  MIC: > 8 µM
